How the values were obtained:
MDA-MB-435 [1] = test: Antiproliferative activity against human MDA-MB-435 cells after 48 hrs by MTT assay; type: functional, cell-based; details: MDA-MB-435, 48 h
HL-60(TB) = test: Anticancer activity against human HL-60(TB) cells after 48 hrs by SRB assay; type: functional; details: HL-60, 48 h
Method in brief: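 NCI-60 five-dose screen. Cells grown in RPMI 1640 with 5% FBS and 2 mM L-glutamine, seeded at 5000–40,000 cells/well, and held 24 h at 37 °C and 5% CO₂ before drug. DMSO stocks were diluted into five concentrations (10-fold or ½-log steps). Settled suspension cells were fixed with cold TCA, SRB-stained, and read at 515 nm. […] was taken where [(Ti−Tz)/(C−Tz)]×100 = 50.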

K562 = test: Anticancer activity against human K562 cells after 48 hrs by SRB assay; type: functional; details: K562, 48 h
Method in brief: (§1)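 NCI five-dose screen. Cells in RPMI 1640 with 5% FBS and 2 mM L-glutamine, seeded at 5000–40,000 cells/well according to doubling time, then pre-incubated 24 h at 37 °C in 5% CO2. Drugs dissolved in DMSO, five concentrations by 10-fold or 1/2-log dilution. Cells fixed with TCA, SRB-stained, A515 read. IC50 solved from [(Ti−Tz)/(C−Tz)]×100 = 50.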

RPMI-8226 = test: Anticancer activity against human RPMI8226 cells after 48 hrs by SRB assay; type: functional; details: RPMI-8226, 48 h
SR = test: Anticancer activity against human SR cells after 48 hrs by SRB assay; type: functional
Method in brief: (§2)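 NCI-60 five-dose mode: cells in RPMI 1640 with 5% FBS and 2 mM glutamine, plated at 5000–40,000 cells/well, and preincubated 24 h, with time-zero plates TCA-fixed. Drug given at five concentrations (10-fold or ½-log serial dilutions). Cold TCA fixation 60 min at 4 °C, SRB stain, Tris solubilization, A515. IC50 taken where [(Ti−Tz)/(C−Tz)]×100 = 50.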

EKVX = test: Anticancer activity against human EKVX cells after 48 hrs by SRB assay; type: functional; method in brief: as §1
HOP-62 = test: Anticancer activity against human HOP62 cells after 48 hrs by SRB assay; type: functional; details: HOP-62, 48 h; method in brief: as §1
HOP-92 = test: Anticancer activity against human HOP92 cells after 48 hrs by SRB assay; type: functional; details: HOP-92, 48 h; method in brief: as §1
NCI-H23 = test: Anticancer activity against human NCI-H23 cells after 48 hrs by SRB assay; type: functional; details: NCI-H23, 48 h
NCI-H522 = test: Anticancer activity against human NCI-H522 cells after 48 hrs by SRB assay; type: functional; details: NCI-H522, 48 h
COLO 205 = test: Anticancer activity against human COLO205 cells after 48 hrs by SRB assay; type: functional; details: COLO 205, 48 h; method in brief: as §1
HCT-116 = test: Anticancer activity against human HCT116 cells after 48 hrs by SRB assay; type: functional; details: HCT-116, 48 h; method in brief: as §1
HT-29 = test: Anticancer activity against human HT-29 cells after 48 hrs by SRB assay; type: functional; details: HT-29, 48 h; method in brief: as §1
SF-268 = test: Anticancer activity against human SF268 cells after 48 hrs by SRB assay; type: functional; details: SF-268, 48 h
SF-539 = test: Anticancer activity against human SF539 cells after 48 hrs by SRB assay; type: functional; details: SF-539, 48 h
U-251 = test: Anticancer activity against human U251 cells after 48 hrs by SRB assay; type: functional; details: U-251, 48 h; method in brief: as §2
LOX IMVI = test: Anticancer activity against human LOXIMVI cells after 48 hrs by SRB assay; type: functional; method in brief: as §1
Malme-3M = test: Anticancer activity against human MALME-3M cells after 48 hrs by SRB assay; type: functional; method in brief: as §1
MDA-MB-435 [2] = test: Anticancer activity against human MDA-MB-435 cells after 48 hrs by SRB assay; type: functional; details: MDA-MB-435, 48 h; method in brief: as §1
SK-MEL-2 = test: Anticancer activity against human SK-MEL-2 cells after 48 hrs by SRB assay; type: functional; details: SK-MEL-2, 48 h
SK-MEL-5 = test: Anticancer activity against human SK-MEL-5 cells after 48 hrs by SRB assay; type: functional; details: SK-MEL-5, 48 h
NCI/ADR-RES = test: Anticancer activity against human NCI/ADR-RES cells after 48 hrs by SRB assay; type: functional
CAKI-1 = test: Anticancer activity against human Caki1 cells after 48 hrs by SRB assay; type: functional; details: CAKI-1, 48 h; method in brief: as §1
RXF 393 = test: Anticancer activity against human RXF393 cells after 48 hrs by SRB assay; type: functional; details: RXF 393, 48 h
T47D = test: Anticancer activity against human T47D cells after 48 hrs by SRB assay; type: functional; method in brief: as §2
MDA-MB-468 = test: Anticancer activity against human MDA-MB-468 cells after 48 hrs by SRB assay; type: functional; details: MDA-MB-468, 48 h
[3] = read-out: LC50 (the source's name)

O=C(NCCNc1nccc(-c2c(-c3cccc(O)c3)nc3sccn23)n1)c1ccccc1O
IC50 (MDA-MB-435 [1]): 433 nM
GI50 (HL-60(TB)): 4.95 µM
LC50 (HL-60(TB)): > 100 µM
TGI (HL-60(TB)): > 100 µM
GI50 (K562): 6.06 µM
TGI (K562): > 100 µM
CC50 (K562; [3]): > 100 µM
GI50 (RPMI-8226): 3.55 µM
LC50 (RPMI-8226): > 100 µM
TGI (RPMI-8226): > 100 µM
GI50 (SR): 5.94 µM
TGI (SR): > 100 µM
CC50 (SR; [3]): > 100 µM
GI50 (EKVX): 7.81 µM
LC50 (EKVX): > 100 µM
TGI (EKVX): 39.1 µM
GI50 (HOP-62): 3.59 µM
LC50 (concentration killing 50% of starting cells) (HOP-62): > 100 µM
TGI (HOP-62): 32.5 µM
GI50 (HOP-92): 9.74 µM
TGI (HOP-92): 34.7 µM
CC50 (HOP-92; [3]): > 100 µM
GI50 (NCI-H23): 11.5 µM
LC50 (50% lethal concentration) (NCI-H23): > 100 µM
TGI (NCI-H23): 67.7 µM
GI50 (NCI-H522): 4.83 µM
TGI (NCI-H522): 20.4 µM
CC50 (NCI-H522; [3]): 57 µM
GI50 (COLO 205): 5.58 µM
TGI (COLO 205): 20.9 µM
CC50 (COLO 205; [3]): 66.1 µM
GI50 (HCT-116): 5.13 µM
TGI (HCT-116): > 100 µM
CC50 (HCT-116; [3]): > 100 µM
GI50 (HT-29): 4.22 µM
TGI (HT-29): 15.3 µM
CC50 (HT-29; [3]): 40.8 µM
GI50 (SF-268): 3.59 µM
TGI (SF-268): 24.9 µM
CC50 (SF-268; [3]): > 100 µM
GI50 (SF-539): 11.9 µM
TGI (SF-539): > 100 µM
CC50 (SF-539; [3]): > 100 µM
GI50 (U-251): 152 nM
TGI (U-251): 18.7 µM
CC50 (U-251; [3]): 64.6 µM
GI50 (LOX IMVI): 335 nM
TGI (LOX IMVI): 16.4 µM
CC50 (LOX IMVI; [3]): 75.1 µM
GI50 (Malme-3M): 433 nM
TGI (Malme-3M): 11.8 µM
CC50 (Malme-3M; [3]): 45.1 µM
GI50 (MDA-MB-435 [2]): 1220 nM
TGI (MDA-MB-435 [2]): 3.54 µM
CC50 (MDA-MB-435 [2]; [3]): 10.6 µM
GI50 (SK-MEL-2): 651 nM
TGI (SK-MEL-2): 15.9 µM
CC50 (SK-MEL-2; [3]): > 100 µM
GI50 (SK-MEL-5): 4.57 µM
TGI (SK-MEL-5): 53.3 µM
CC50 (SK-MEL-5; [3]): > 100 µM
GI50 (NCI/ADR-RES): 5.05 µM
TGI (NCI/ADR-RES): 68.5 µM
CC50 (NCI/ADR-RES; [3]): > 100 µM
GI50 (CAKI-1): 3.71 µM
TGI (CAKI-1): 55.6 µM
CC50 (CAKI-1; [3]): > 100 µM
GI50 (RXF 393): 3.19 µM
TGI (RXF 393): 21.2 µM
CC50 (RXF 393; [3]): > 100 µM
GI50 (T47D): 2950 nM
TGI (T47D): 20 µM
CC50 (T47D; [3]): > 100 µM
GI50 (MDA-MB-468): 2300 nM
TGI (MDA-MB-468): 18.2 µM
CC50 (MDA-MB-468; [3]): > 100 µM

From ChEMBL document CHEMBL1914423, “New imidazo[2,1-b]thiazole derivatives: synthesis, in vitro anticancer evaluation, and in silico studies” (Eur J Med Chem, 2011)
